Source: PubChem (several laboratories)
Only some compounds are listed: those with a hit (about 2.5% of all), similar ones and a draw of the others.
T cell HTS: T cell immune modulation candidate. 2C CD8+ T cell-vesicle binding, flow cytometry; active compounds read low. response (vesicle binding), % at 7 µM. 330,000 compounds, 0.068% hits;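 active = response, share of CD8 T cells binding vesicles, and their 90th percentile fluorescence all below set limits, cut at about 80% in these data, passing the limit was not always enough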;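 note: values below 100% mean blocked vesicle binding to the CD8+ T cells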
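Benchmarks: naked versus QL9-loaded vesicles / Assay system: purified 2C TCR transgenic mouse naive CD8+ T cells / Technique: high-throughput flow cytometry with anti-B7-1 and anti-CD8 staining / Timing: Cell–vesicle co-incubation 1.5 h at 37 °C, staining 20 min on ice / Read-out: percent CD8+ FL2 mean versus row control / Probe or stimulus: QL9-loaded Drosophila micro-vesicles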
MEKK2wt PB1 HTS: raises or lowers MEK5 binding to wildtype human MEKK2 PB1 domain; Q9Y2U5; bead flow cytometry, Alexa488-MEK5 binding to MEKK2 WT; actives lie on both sides; binding response (% of control), % at 10 µM; 290,000 compounds, 1.1% hits; AID 1531; in the data active = binding response below about 67% or above about 130%
UCH37 DUB inh: blocks the human deubiquitinase UCH37. purified proteasome/UCH37, Ub-AMC cleavage fluorescence. inhibition, % (concentration not given with the values). 330,000 compounds, 0.33% hits. AID 588478;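 active = mean inhibition over replicate wells above about 20%, limit read from the data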;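 note: 0% = compound-free wells with enzyme and 100% = wells lacking proteasome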
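system = Proteasome-associated human UCH37 deubiquitinase | amount = 0.15 nM proteasome as dispensed | medium = pH 7.4 Tris-HCl (50 mM) with ovalbumin, ATP-MgCl2, DTT | incubation = 30 min preincubation with enzyme, 25 min cleavage at room temperature | detection = AMC fluorescence 355/460 nm | read-out basis = percent inhibition | controls = no-proteasome and no-compound wells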
Rce1 inhib: yeast Ras-converting enzyme inhibition. Q03530. yeast membranes, quenched prenylated peptide cleavage fluorescence. calls only. 290,000 compounds, 0.27% hits;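 active = fall in fluorescence gain of 50% or more versus controls, with final raw signal at or below 3038400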;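 note: plate controls were neutral control wells for no effect and wells lacking membranes for full effect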
MEKK2mut PB1 HTS: signal of MEK5 binding to mutant human MEKK2 PB1 domain. 290,000 compounds, 0.35% hits. percent response, % at 10 µM. bead flow cytometry, Alexa488-MEK5 binding to MEKK2 mutant; in the data active = percent response above about 24%, passing the limit was not always enough
MEKK3 PB1 HTS: MEKK3-MEK5 PB1 interaction, increase or decrease; bead-based flow cytometry, Alexa488-MEK5 binding to MEKK3; actives lie on both sides; 0 = blocked by unlabeled MEK5, 100 = vehicle; 290,000 compounds, 1.4% hits; binding response (% of control), % at 10 µM; Q99759;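 active = binding response more than 3 SD above or below the average of its plate-row segment, actives on both sides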;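 note: Alexa488 bead fluorescence after subtracting the streptavidin-only scavenger bead signal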
Target sequence (Q99759 whole entry, looked up): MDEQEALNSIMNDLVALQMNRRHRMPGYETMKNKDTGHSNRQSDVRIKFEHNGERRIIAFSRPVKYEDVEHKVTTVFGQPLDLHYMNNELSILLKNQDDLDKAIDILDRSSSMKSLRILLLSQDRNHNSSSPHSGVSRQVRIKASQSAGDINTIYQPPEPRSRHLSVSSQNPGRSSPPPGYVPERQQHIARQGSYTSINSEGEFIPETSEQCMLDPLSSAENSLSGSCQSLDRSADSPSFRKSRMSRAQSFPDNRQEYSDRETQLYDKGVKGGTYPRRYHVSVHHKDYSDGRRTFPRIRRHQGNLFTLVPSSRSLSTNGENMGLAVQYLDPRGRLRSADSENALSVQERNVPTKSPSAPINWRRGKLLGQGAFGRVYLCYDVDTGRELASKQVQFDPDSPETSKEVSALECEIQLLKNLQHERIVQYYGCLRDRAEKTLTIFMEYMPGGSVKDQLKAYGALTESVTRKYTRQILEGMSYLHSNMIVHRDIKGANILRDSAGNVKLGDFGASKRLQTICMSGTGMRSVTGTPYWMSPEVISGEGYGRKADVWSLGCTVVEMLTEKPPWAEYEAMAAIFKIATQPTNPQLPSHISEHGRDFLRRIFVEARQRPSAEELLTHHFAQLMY
MEKK2wt confirm: raises or lowers MEK5 binding to wildtype human MEKK2, retest; shares compounds with MEKK3 PB1 HTS; bead flow cytometry, Alexa488-MEK5 binding to MEKK2 WT; actives lie on both sides; binding response (% of control), % at 10 µM; 5,900 compounds, 2.4% hits; AID 1892; in the data active = binding response below about 16% or above about 210%; inactive = in between
MEKK2mut confirm: signal of MEK5 binding to mutant human MEKK2, retest; shares compounds with MEKK3 PB1 HTS; bead flow cytometry, Alexa488-MEK5 binding to MEKK2 mutant; percent response, % at 10 µM; 5,900 compounds, 2% hits; in the data active = percent response mostly above about 71%, no sharp cut-off; inactive = mostly below about 38%;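 note: higher means compound restores mutant binding toward wildtype level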
MEKK3-MEK5 inh: confirmation of inhibitors of MEK5 binding to human MEKK3. shares compounds with MEKK3 PB1 HTS. bead flow cytometry, Alexa488-MEK5 binding to MEKK3; active compounds read low. 5,900 compounds, 1.8% hits. binding response (% of control), % at 10 µM;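 active = binding response below 72% of control, or above a set upper limit, though filed actives all read lower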;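 note: 100% = DMSO only wells and 0% = binding blocked by excess unlabeled MEK5; lower values mean stronger disruption of MEK5 binding to MEKK3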
* marks the source's active call; other numbers are inactive results; i = inactive; · = no result given; [ ] = remark or other dose.

SMILES	T cell HTS	MEKK2wt PB1 HTS	UCH37 DUB inh	Rce1 inhib	MEKK2mut PB1 HTS	MEKK3 PB1 HTS	MEKK2wt confirm	MEKK2mut confirm	MEKK3-MEK5 inh
NS(=O)(=O)c1ccc(CCNCc2cc(Br)ccc2OCc2ccccc2F)cc1	157.8	133.0	4.8	i	21.0	95.0	·	·	·
Fc1ccccc1C=Nn1c(-c2cccnc2)n[nH]c1=S	·	·	5.3	·	·	·	·	·	·
Nc1cc(N2CCOCC2)c(Cl)cc1[N+](=O)[O-]	883.5	95.0	6.2	i	-2.0	73.0*[inhibitor]	97.0	-2.0	103.0
CCn1c(C)nc2cc(C(=O)NN=Cc3ccccc3)ccc21	·	·	1.0	·	·	·	·	·	·
COc1cccc(C=NNC(=O)c2ccccc2)c1OS(=O)(=O)c1ccccc1	·	·	6.0	·	·	·	·	·	·
O=C(COc1ccc(F)cc1)c1c(O)cc(O)cc1O	193.2	115.0	3.2	i	24.0	132.0*	104.0	2.0	101.0
COc1ccccc1C(=O)Nc1ccc(S(=O)(=O)N2CCOCC2)cc1	151.6	103.0	2.9	i	24.0*	107.0	97.0	1.0	105.0
O=C(c1cc(COc2c(F)cccc2F)on1)N1CCC(c2ccccc2F)C1 (stereo not given)	251.2	97.0	4.1	i	-1.0	103.0	·	·	·
Nc1c(C(=O)C2CC2)sc2nc(-c3cccs3)cc(C(F)(F)F)c12	595.5	59.0*[inhibitor]	-16.9	i	-1.0	95.0	85.0	-7.0	101.0
C/C=C/c1ccc(OCCCCN(C)Cc2ccccc2)c(OC)c1	356.8	139.0*	2.7	i	7.0	107.0	120.0	9.0	100.0
CC(=NS(=O)(=O)c1ccc(C)cc1)N(C)C	·	·	1.1	·	·	·	·	·	·
C1CCC(C23CC4CC(CC(C4)C2)C3)NC1 (stereo not given)	391.7	100.0	0.9	·	7.0	123.0*	101.0	-1.0	102.0
CC(C)OC(=O)/C(=C\c1ccccc1)NC(=O)c1ccccc1	429.2	95.0	-1.8	i	-3.0	102.0	·	·	·
Fc1ccc(-n2cc(CNCCc3cccnc3)c(-c3ccccc3Cl)n2)cc1	208.5	221.0*	1.8	i	66.0*	108.0	127.0	10.0	101.0
Cc1cccc(OCC(=O)NN=Cc2cc3c(cc2[N+](=O)[O-])OCO3)c1C	·	·	7.2	·	·	·	·	·	·
COc1ccc(N2CCN(C(=O)c3cc4c(s3)-c3ccccc3S(=O)(=O)C4)CC2)cc1	258.9	-10.0*[inhibitor]	2.9	i	-19.0	82.0	101.0	5.0	104.0
Brc1ccc(C=NNc2nncc(-c3ccccc3)n2)o1	·	·	4.5	·	·	·	·	·	·
O=C1c2ccccc2C(=O)N1OCCOCCOCCBr	236.1	-2.0*[inhibitor]	2.0	i	-26.0	1.0*[inhibitor]	102.0	2.0	102.0
COc1ccc2c(c1)[nH]c1c(N3CCN(Cc4ccc5c(c4)OCO5)CC3)ncnc12	240.5	152.0*	-7.9	i	8.0	114.0	146.0	33.0	107.0
CCOc1ccc(C(=O)NN=Cc2cc(Cl)ccc2[N+](=O)[O-])cc1	·	·	4.2	·	·	·	·	·	·
Cc1cc(SCc2ccc(F)cc2)nc(=O)[nH]1	554.5	99.0	2.7	i	-3.0	101.0	·	·	·
O=C(CSc1n[nH]c(=O)[nH]c1=O)c1ccccc1[N+](=O)[O-]	258.9	70.0	-0.7	·	-33.0	64.0*[inhibitor]	102.0	3.0	107.0
COc1cccc(NC(=O)N2CCCC2C(=O)NCc2ccccc2F)c1 (stereo not given)	587.9	102.0	3.6	i	5.0	99.0	·	·	·
